Laboratory results: paper PMC12217349 (Scientific Reports, 2025)

Legend:
[1] = system: myocardial infarction (MI) mouse model; assay: Myocardial infarction; type: in vivo, Male C57BL/6J mice; conditions: MI mice; daily oral gavage 28 days; SNT-5382 14 mg/kg, losartan 15 mg/kg
In short: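 Male C57BL/6J mice, 10–11 weeks, were anaesthetised with ketamine 100 mg/kg and xylazine 10 mg/kg under ventilation. The left coronary artery was permanently ligated; shams had no occlusion. Mice with fractional shortening of 10–40% at 24 h were included. Daily oral gavage for 4 weeks: test compound 14 mg/kg (free base), losartan 15 mg/kg or water vehicle; blinded.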

[2] = system: bone marrow collagen fibrosis; conditions: myelofibrosis patients treated for 9 months; cited from earlier work
[3] = system: LOXL2; conditions: cited from earlier work

CCCCc1nc(Cl)c(CO)n1Cc1ccc(-c2ccccc2-c2nn[nH]n2)cc1 [losartan, Losartan]
hypertrophy: left ventricular end-systolic diameter (LVESD) [1]: no significant effect

NCc1cc(Oc2cccc(C(=O)N3C[C@@H](O)[C@H](F)C3)c2)nc(C(F)(F)F)c1 [GB2064]
patients with reduced bone marrow collagen fibrosis grade [2]: 60%

B1: simtuzumab: an allosteric LOXL2 selective antibody (antibody, chains of the INN, looked up, V domains shown)
VH: QVQLVQSGAEVKKPGASVKVSCKASGYAFTYYLIEWVRQAPGQGLEWIGVINPGSGGTNYNEKFKGRATITADKSTSTAYMELSSLRSEDTAVYFCARNWMNFDYWGQGTTVTVSS
VL: DIVMTQTPLSLSVTPGQPASISCRSSKSLLHSNGNTYLYWFLQKPGQSPQFLIYRMSNLASGVPDRFSGSGSGTDFTLKISRVEAEDVGVYYCMQHLEYPYTFGGGTKVEIK
inhibition of LOXL2 enzymatic activity [3]: did not inhibit the enzymatic activity of LOXL2
